Experimental data from ChEMBL document CHEMBL4196173, “Stabilized β-Hairpin Peptide Inhibits Insulin Degrading Enzyme” (J Med Chem, 2018).
Activity calls are given as the source filed them. No cut-off for these calls is given here.

Key:
[1] = biological target: Insulin-degrading enzyme (Homo sapiens) (UniProt P14735); test: Inhibition of IDE (unknown origin) assessed as potentiation of insulin-induced AKT phosphorylation in rat skeletal muscle cells at 100 uM preincubated up to 12 hrs followed by insulin addition and measured after 10 mins by Western blot analysis; assay type: cell-based
Sequence of Insulin-degrading enzyme (Homo sapiens) (P14735 whole entry): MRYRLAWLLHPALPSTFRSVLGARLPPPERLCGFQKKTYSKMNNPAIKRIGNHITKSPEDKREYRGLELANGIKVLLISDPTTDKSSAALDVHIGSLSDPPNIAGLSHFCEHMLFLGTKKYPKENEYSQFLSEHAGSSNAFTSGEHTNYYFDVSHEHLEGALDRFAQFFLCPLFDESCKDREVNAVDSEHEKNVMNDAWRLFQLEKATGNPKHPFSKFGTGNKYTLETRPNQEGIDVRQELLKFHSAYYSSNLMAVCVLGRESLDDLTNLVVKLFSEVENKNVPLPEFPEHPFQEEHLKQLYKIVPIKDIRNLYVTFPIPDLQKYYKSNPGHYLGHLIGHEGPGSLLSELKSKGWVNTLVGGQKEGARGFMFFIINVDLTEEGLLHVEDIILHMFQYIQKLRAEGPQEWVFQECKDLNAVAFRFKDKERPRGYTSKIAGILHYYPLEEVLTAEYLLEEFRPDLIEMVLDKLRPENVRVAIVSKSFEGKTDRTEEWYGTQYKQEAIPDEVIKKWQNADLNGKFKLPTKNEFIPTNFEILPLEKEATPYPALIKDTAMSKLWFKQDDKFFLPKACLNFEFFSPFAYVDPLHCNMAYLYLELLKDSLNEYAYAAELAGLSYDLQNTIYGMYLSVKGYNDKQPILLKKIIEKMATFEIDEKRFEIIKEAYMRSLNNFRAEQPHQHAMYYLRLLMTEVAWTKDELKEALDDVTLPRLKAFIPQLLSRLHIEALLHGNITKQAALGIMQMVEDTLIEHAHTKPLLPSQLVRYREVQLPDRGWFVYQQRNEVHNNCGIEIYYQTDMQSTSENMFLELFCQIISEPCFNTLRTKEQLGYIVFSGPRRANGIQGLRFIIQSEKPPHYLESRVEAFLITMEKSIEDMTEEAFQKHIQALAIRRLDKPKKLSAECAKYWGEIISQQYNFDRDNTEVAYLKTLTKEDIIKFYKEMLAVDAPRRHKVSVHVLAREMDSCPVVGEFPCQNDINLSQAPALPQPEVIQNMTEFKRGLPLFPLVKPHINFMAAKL
Outline: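 Rat skeletal muscle cells were treated with 100 nM IDE plus peptide, for 10 min or at time points up to 24 h with 100 μM. Insulin (10 nM) was then added for 10 min. RIPA lysates were run on 10% SDS-PAGE and blotted for pAKT and AKT with GAPDH as loading control. Densitometry on three regions, two-tailed t test.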

Mus musculus [2] = test: Effect on amyloid beta (1-40) levels in lean C57BL/6J mouse brain at 80 mg/kg, ip administered per another day measured after 4 hrs to 11 days post injection by ELISA; assay type: ADME, organism-based; details: in vivo
Outline: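 Male lean C57BL/6J mice received 80 mg kg−1 i.p. every other day (n = 5) or PBS vehicle. Brains (~350 mg) were Dounce-homogenized in PBS with 1 mM PMSF and spun at 13,000 rpm for 30 min at 277 K. Supernatant Aβ(1–40) was measured by ELISA at 4 h, 24 h, 7 days and 11 days. Mean ± SEM, two-tailed t test.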

Mus musculus [3] = test: Effect on basal beta-endrophins levels in lean C57BL/6J mouse at 80 mg/kg, ip after 30 to 120 mins post injection by ELISA; assay type: ADME, organism-based; details: in vivo
Outline: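 Male lean C57BL/6J mice received 80 mg kg−1 i.p. (n = 5) or PBS. At 30 or 120 min, heparinized blood was taken from tail or eye socket and spun to plasma. Insulin (5 μL plasma), C-peptide, glucagon, beta-endorphin and TNF alpha (10 μL each) were measured by ultrasensitive ELISA. Mean ± SEM, two-tailed t test.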

[4] = Selectivity ratio of IC50 for ECE-1 (unknown origin) to IC50 for mouse His-tagged IDE (42 to 1019 residues)
[5] = Selectivity ratio of IC50 for ACE (unknown origin) to IC50 for mouse His-tagged IDE (42 to 1019 residues)
[6] = Absolute bioavailability in lean C57BL/6J mouse at 100 mg/kg, ip by LC-MS analysis; assay type: ADME, organism-based; details: in vivo
Outline: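 Mice received the peptide by orbital i.v. injection (taken as 100%) or by i.p. injection. Plasma was sampled from 20 min to 43 h, TCA-precipitated and analysed by LC–MS. Fabc% = (AUCip × Div)/(AUCiv × Dip) × 100%. Two independent experiments.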

[7] = Metabolic stability in 25% mouse serum assessed as compound remaining at 250 uM up to 24 hrs by LC-MS analysis; assay type: ADME, cell-free
Outline: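 Peptide at a final 250 μM in 25% mouse serum was incubated at 310 K for 0–24 h. Samples were quenched in 12% TCA in H2O/CH3CN (1:1) and chilled at 277 K for 15 min. After centrifugation, the intact peptide in the supernatant was quantified by LC–MS. Three independent experiments.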

[8] = Drug uptake in brain parenchyma of lean C57BL/6J mouse at 80 mg/kg, iv using FITC-labeled compound by two-photon microscopic analysis; details: in vivo
Mus musculus [9] = test: Toxicity in lean C57BL/6J mouse assessed as body weight change at 80 mg/kg, ip after 3 days; assay type: organism-based; details: in vivo, 72 h
Outline: (§1)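 Male lean C57BL/6J mice (13–15 weeks) received 80 mg kg−1 i.p. or PBS vehicle (n = 6 each). Behaviour and body weight were monitored.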

HeLa = test: Cytotoxicity against human HeLa cells assessed as reduction in cell viability at <300 uM after 24 hrs at 310 K by MTT assay; assay type: cell-based
Outline: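 HeLa cells were grown overnight in DMEM with 10% FBS, then exposed to serial dilutions starting at 300 μM in medium with 5% FBS for 24 h at 310 K under 5% CO2. MTT was added for a further 4 h and formazan absorbance read at 490 nm. Three independent experiments in duplicate.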

Mus musculus [10] = test: Toxicity in lean C57BL/6J mouse assessed as behavioral changes at 80 mg/kg, ip; assay type: organism-based; details: in vivo; outline: as §1
[11] = Selectivity ratio of IC50 for NEP (unknown origin) to IC50 for mouse His-tagged IDE (42 to 1019 residues)
Mus musculus [12] = test: Effect on glucose levels in lean C57BL/6J mouse at 80 mg/kg, ip administered 30 min prior to glucose stimulation measured up to 120 min […]; assay type: ADME, organism-based; details: in vivo
[13] = Drug uptake in human HeLa cells at 5 uM using FITC-labeled compound after 2 hrs at 310 K by LC-MS analysis; assay type: ADME, cell-based
Outline: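 HeLa cells were exposed to FITC-labelled peptide for 2 h, washed with PBS and 0.4% trypan blue, then trypsinized, washed and lysed. The lysates were examined by LC–MS.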

[14] = Hemolytic activity against mouse RBC at 300 uM after 1 hr at 310 K; assay type: ADME, cell-based, Erythrocyte; details: mouse red blood cells (erythrocytes), read-out: Activity
Outline: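 Fresh mouse red cells were washed six times and suspended at 1 × 10^8 cells/mL in PBS. Peptides at 2.3–300 μM were added for 1 h at 310 K. After centrifugation, hemoglobin in the supernatant was read at 576 nm. PBS served as 0% and 0.1% Triton X-100 as 100% lysis. Three independent experiments in duplicate.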

[15] = biological target: Insulin-degrading enzyme (Homo sapiens) (UniProt P14735); test: Inhibition of IDE (unknown origin)-mediated FITC-insulin degradation in rat skeletal muscle cells at 100 uM after 10 mins at 310 K by DAPI-staining based fluorescent inverted microscopic imaging analysis; assay type: cell-based
Outline: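 Rat skeletal muscle cells on coverslips were given 100 nM wild-type IDE and 100 μM peptide for 10 min at 310 K, then FITC-insulin for a further 10 min. Cells were washed, fixed in 4% paraformaldehyde, stained with DAPI and imaged by fluorescent inverted microscopy. Repeated three times.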

inhibition [1]: Active
Ratio IC50 [4]: > 1000
Ratio IC50 [5]: > 1000
bioavailability [6]: 83.5%
Stability [7]: Unstable
Drug uptake [8]: Not Active
Ratio IC50 [11]: > 1000
Drug uptake [13]: Active
inhibition [15]: Active
Structure (SMILES): CC(=O)N[C@@H](CCC(=O)O)C(=O)N[C@@H](Cc1c[nH]c2ccccc12)C(=O)N[C@@H](CCCNC(=N)N)C(=O)N[C@@H](Cc1ccccc1)C(=O)N[C@H]1CC(=O)NC[C@@H](C(=O)N[C@@H](CC(C)C)C(=O)N[C@@H](Cc2ccc(O)cc2)C(=O)N[C@@H](CC(C)C)C(=O)N[C@H](C(=O)N[C@@H](CS)C(=O)NCC(N)=O)C(C)C)NC(=O)[C@H](CCC(=O)O)NC(=O)[C@@H]2CCCN2C(=O)[C@H]2CCCN2C(=O)CNC1=O
Activity (Mus musculus [2]): Non-Toxic
Activity (Mus musculus [3]): Non-Toxic
Activity (Mus musculus [9]): Non-Toxic
Activity (HeLa): Non-Toxic
Activity (Mus musculus [10]): Non-Toxic
Activity (Mus musculus [12]): Non-Toxic
hemolysis at 1 h, 300 µM [14]: < 10%
